The results in this text go back to ChEMBL document CHEMBL3098025, “Optimization of potency and pharmacokinetics of tricyclic indole derived inhibitors of HCV NS5B polymerase. Identification of ester prodrugs with improved oral pharmacokinetics” (Bioorg Med Chem, 2014).

One series relates to Hepatitis C virus. Briefly: Antiviral activity against HCV1b assessed as inhibition of viral replication. It is filed as functional, organism-based, Hepacivirus hominis. The conditions noted are these: genotype 1b. An outline of the steps:
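In the cell-based HCV replicon assay, viral RNA levels were measured. EC50 is the concentration giving a 50% reduction in replicon RNA.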

Series [1] can be described thus: Inhibition of HCV1b NS5B polymerase. Further details: species or system Hepatitis C virus subtype 1b.
Series [2] concerns Liver microsome. Briefly: Metabolic stability in human liver microsomes assessed as glutathione adduct formation. It is filed as ADME. (In general: Microsomes from liver hold many membrane-bound enzymes, among them those of drug oxidation.)
The subject of series [3] is Liver microsome. Briefly: Metabolic stability in human liver microsomes assessed as oxidation. It is filed as ADME.

Take `O=C(O)c1c(-c2ccc[nH]c2=O)c2c3occc3c(F)cc2n1Cc1cc(F)ccc1F`: in the series on Hepatitis C virus, the EC90 (commonly the concentration needed for an effect of 90%) was 0.09 µM. For the same molecule, in series [1], the IC50 (usually the point on the concentration scale where inhibition reaches its midpoint) was found to be 0.002 µM. Further, the Stability entry in the series on Liver microsome [2] and in the series on Liver microsome [3] was “Stable” each time.
